Values joined by “and” are separate entries in the source; they are usually repeats but may differ in a detail not shown here. Identical values can stand only once.
Tested on: Fibroblast
Assay: Multiplex assay against human fibroblast
Assay type: toxicity, cell-based
Details: number of replicates 2
Outline: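 Hoechst33342, BioTracker Green Microtubule Cytoskeleton Dye, MitoTracker Red and Annexin V Alexa Fluor 680 were added to live cells at seeding, and imaging on a CQ1 microscope at 37°C and 5% CO2 followed compound addition. Gating by CellPathfinder machine learning separated cells into Hoechst high-intensity objects or normal cells, then normal cells into healthy, pyknosed or fragmented nuclei, then pyknosed cells into mitotic or apoptotic. Per cents of healthy-nucleus cells are reported for the tubulin, mitochondrial-mass and membrane-permeability phenotypes.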

[1] = 12 h, 1 µM, compound concentration 1 uM
[2] = 12 h, 10 µM, compound concentration 10 uM
[3] = 24 h, 1 µM, compound concentration 1 uM
[4] = 24 h, 10 µM, compound concentration 10 uM
[5] = 48 h, 1 µM, compound concentration 1 uM
[6] = 48 h, 10 µM, compound concentration 10 uM

Structure (SMILES): COc1ccc(CC[C@@H](OC(=O)[C@@H]2CCCCN2C(=O)[C@H](c2cc(OC)c(OC)c(OC)c2)C2CCCCC2)c2cccc(OCCN3CCOCC3)c2)cc1OC
- Population Apoptotic (%) [1]: 42% and 47%
- Population Fragmented Nuclei (%) [1]: 12% and 11%
- Population Healthy Nuclei (%) [1]: 65% and 64%
- Population Hoechst High Intensity Objects (%) [1]: 0%
- Population Membrane Permeable-Phenotype (%) [1]: 20%
- Population Mitochondria Different-Phenotype (%) [1]: 7% and 2%
- Population Mitotic Cells (%) [1]: 57% and 52%
- Population Normal (%) [1]: 100% and 99%
- Population Pyknosed Nuclei (%) [1]: 21% and 23%
- Population Tubulin-Different-Phenotype (%) [1]: 81% and 69%
- Total Cell Count [1]: 227 and 146
- Population Apoptotic (%) [2]: 51% and 55%
- Population Fragmented Nuclei (%) [2]: 14% and 19%
- Population Healthy Nuclei (%) [2]: 60% and 59%
- Population Hoechst High Intensity Objects (%) [2]: 0%
- Population Membrane Permeable-Phenotype (%) [2]: 25% and 21%
- Population Mitochondria Different-Phenotype (%) [2]: 14% and 11%
- Population Mitotic Cells (%) [2]: 48% and 44%
- Population Normal (%) [2]: 99% and 100%
- Population Pyknosed Nuclei (%) [2]: 24% and 20%
- Population Tubulin-Different-Phenotype (%) [2]: 89% and 84%
- Total Cell Count [2]: 188 and 273
- Population Apoptotic (%) [3]: 50% and 59%
- Population Fragmented Nuclei (%) [3]: 7% and 20%
- Population Healthy Nuclei (%) [3]: 67% and 51%
- Population Hoechst High Intensity Objects (%) [3]: 0%
- Population Membrane Permeable-Phenotype (%) [3]: 10% and 9%
- Population Mitochondria Different-Phenotype (%) [3]: 14%
- Population Mitotic Cells (%) [3]: 50% and 40%
- Population Normal (%) [3]: 99% and 100%
- Population Pyknosed Nuclei (%) [3]: 24% and 28%
- Population Tubulin-Different-Phenotype (%) [3]: 74% and 65%
- Total Cell Count [3]: 207 and 148
- Population Apoptotic (%) [4]: 66% and 71%
- Population Fragmented Nuclei (%) [4]: 14% and 20%
- Population Healthy Nuclei (%) [4]: 59% and 56%
- Population Hoechst High Intensity Objects (%) [4]: 0%
- Population Membrane Permeable-Phenotype (%) [4]: 15% and 6%
- Population Mitochondria Different-Phenotype (%) [4]: 24% and 45%
- Population Mitotic Cells (%) [4]: 33% and 28%
- Population Normal (%) [4]: 99%
- Population Pyknosed Nuclei (%) [4]: 26% and 22%
- Population Tubulin-Different-Phenotype (%) [4]: 86% and 89%
- Total Cell Count [4]: 193 and 253
- Population Apoptotic (%) [5]: 71% and 82%
- Population Fragmented Nuclei (%) [5]: 6% and 14%
- Population Healthy Nuclei (%) [5]: 77% and 66%
- Population Hoechst High Intensity Objects (%) [5]: 0%
- Population Membrane Permeable-Phenotype (%) [5]: 8% and 17%
- Population Mitochondria Different-Phenotype (%) [5]: 3% and 10%
- Population Mitotic Cells (%) [5]: 28% and 17%
- Population Normal (%) [5]: 100% and 99%
- Population Pyknosed Nuclei (%) [5]: 16% and 18%
- Population Tubulin-Different-Phenotype (%) [5]: 61% and 51%
- Total Cell Count [5]: 199 and 150
- Population Apoptotic (%) [6]: 85% and 80%
- Population Fragmented Nuclei (%) [6]: 22% and 29%
- Population Healthy Nuclei (%) [6]: 59% and 55%
- Population Hoechst High Intensity Objects (%) [6]: 1% and 0%
- Population Membrane Permeable-Phenotype (%) [6]: 20% and 8%
- Population Mitochondria Different-Phenotype (%) [6]: 27% and 30%
- Population Mitotic Cells (%) [6]: 14% and 20%
- Population Normal (%) [6]: 98% and 99%
- Population Pyknosed Nuclei (%) [6]: 17% and 15%
- Population Tubulin-Different-Phenotype (%) [6]: 91%
- Total Cell Count [6]: 195 and 265

Reference: ChEMBL document CHEMBL5303300, “EUbOPEN Chemogenomics Library - Multiplex” (2023)
